In ChEMBL document CHEMBL4425095, “Novel Cephalosporins Selectively Active on Nonreplicating Mycobacterium tuberculosis” (J Med Chem, 2016):
Converted amounts (≈) assume the structure as drawn. The source made the active and inactive calls. The rule behind the calls is not given here.

Experiments:
[1] = Cytotoxicity against human HepG2 cells assessed as reduction in cell viability after 2 days by Celltiter-Glo reagent based assay; settings: read-out: LD50
Method in brief: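 HepG2 cells in DMEM with 10% FBS, pyruvate, glutamine and nonessential amino acids. Seeded at 3000 cells/well and exposed 2 days to compound or vehicle (≤1% DMSO final). Reported as LD50.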

[2] = Stability in pH 7.4 phosphate buffer solution assessed as parent compound remaining at 5 to 50 ug/ml at 37 degC measured every 12 hrs up to 144 hrs by LC-MS analysis; format: physicochemical
Method in brief: (§1)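 Compound at 50 μg/mL in cell-free PBS pH 7.4, or nonreplicating medium pH 5.0 (BSA, tyloxapol, lysine, pantothenate omitted) with or without 0.5 mM NaNO2. Poorly soluble compounds at 5 μg/mL in 50:50 acetonitrile mixtures, pH readjusted to 5.0.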

[3] = Stability in pH 5 non-replicating medium assessed as parent compound remaining at 5 to 50 ug/ml at 37 degC measured every 12 hrs up to 144 hrs by LC-MS analysis; format: physicochemical; settings: buffer; method in brief: as §1
[4] = Stability in pH 5 non-replicating medium containing 0.5 mM NaNO2 assessed as parent compound remaining at 5 to 50 ug/ml at 37 degC measured every 12 hrs up to 144 hrs by LC-MS analysis; format: physicochemical; settings: buffer; method in brief: as §1
[5] = Stability of compound in pH 2 solution assessed as parent compound remaining incubated for 4 hrs at 37 degC; format: physicochemical; settings: read-out: Stability
Method in brief: (§2)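 Percent parent compound remaining after 4 h incubation at 37 °C at the stated pH.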

[6] = Stability of compound in pH 7 solution assessed as parent compound remaining incubated for 4 hrs at 37 degC; format: physicochemical
[7] = Stability of compound in pH 12 solution assessed as parent compound remaining incubated for 4 hrs at 37 degC; format: physicochemical; settings: read-out: Stability; method in brief: as §2
[8] = Solubility of compound in pH 7.4 solution measured after shaking for 4 hrs; format: physicochemical
Method in brief: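 Solubility at pH 7.4 determined after shaking at room temperature for 4 h.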

[9] = Permeability of compound by PAMPA; format: ADME; settings: read-out: permeability
Method in brief: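 PAMPA membrane permeability by a contract lab; reported as mean Pe (10^-6 cm/s) and log Pe.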

[10] = Stability in mouse liver microsomes assessed as compound metabolism up to 60 mins; format: ADME, Microsome; settings: 1 h
Method in brief: (§3)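 Mouse and human liver microsomal stability run by a contract lab in triplicate.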

[11] = Half life in mouse liver microsomes; format: ADME, Microsome; method in brief: as §3
[12] = Half life in human liver microsomes; format: ADME, Microsome; method in brief: as §3
[13] = Intrinsic clearance in human liver microsomes assessed per mg protein measured up to 60 mins; format: ADME, Microsome; settings: 1 h; method in brief: as §3
[14] = Stability in CD-1 mouse plasma assessed as drug transformation at 1 ug/ml measured at <5 mins by LC-MS analysis; format: ADME, cell-free
[15] = Half life in human plasma at 1 ug/ml by LC-MS analysis; format: ADME, cell-free
[16] = tested on: Mycobacterium tuberculosis; assay: Bactericidal activity against wild-type non-replicating Mycobacterium tuberculosis H37Rv assessed as log reduction in CFU incubated for 7 days measured at OD580 = 0.1 in presence of 0.5 mM NaNO2 by charcoal agar resazurin assay; format: functional, organism-based
Method in brief: (§4)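 Nonreplicating wild-type H37Rv at OD580 0.1 or 0.01 treated 7 days with or without 0.5 mM NaNO2. 10 μL spotted onto 7H11-OADC-charcoal agar and incubated 7–10 days at 37 °C. Developed with Alamar blue:Tween80 1:1 for 1 h; fluorescence read at ex 530/em 590. Complete loss of fluorescence taken as ≥2–3 log10 CFU reduction.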

Escherichia coli = assay: Antibacterial activity against replicating Escherichia coli measured at OD580 = 0.01; format: functional
Method in brief: (§5)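 Replicating organisms in the paper's earlier-described bacteriologic medium; 200 μL of cells at OD580 0.01 exposed to DMSO vehicle or drug in 96-well plates; growth read by optical density.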

Pseudomonas aeruginosa = assay: Antibacterial activity against replicating Pseudomonas aeruginosa measured at OD580 = 0.01; format: functional; method in brief: as §5
Staphylococcus aureus = assay: Antibacterial activity against replicating Staphylococcus aureus measured at OD580 = 0.01; format: functional; method in brief: as §5
[17] = tested on: Mycolicibacterium smegmatis; assay: Antibacterial activity against replicating Mycobacterium smegmatis measured at OD580 = 0.01; format: functional; method in brief: as §5
Candida albicans = assay: Antifungal activity against replicating Candida albicans measured at OD580 = 0.01; format: functional; method in brief: as §5
[18] = tested on: Mycobacterium tuberculosis; assay: Bactericidal activity against wild-type non-replicating Mycobacterium tuberculosis H37Rv assessed as log reduction in CFU at 0.7 to 0.8 ug/ml incubated for 7 days measured at OD580 = 0.01 by charcoal agar resazurin assay; format: functional
Method in brief: (§6)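 Nonreplicating wild-type H37Rv at OD580 0.01 exposed to compound for 7 days. Survivors serially diluted in PBS-tyloxapol and plated on 7H11-OADC agar; colonies counted at ~3 weeks. Limit of detection 1 colony from 10 μL undiluted sample; triplicates, one of two experiments.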

[19] = tested on: Mycobacterium tuberculosis; assay: Bactericidal activity against wild-type non-replicating Mycobacterium tuberculosis H37Rv assessed as log reduction in CFU at 3 to 10 ug/ml incubated for 7 days measured at OD580 = 0.01 by charcoal agar resazurin assay; format: functional; method in brief: as §6
[20] = tested on: Mycobacterium tuberculosis; assay: Bactericidal activity against wild-type non-replicating Mycobacterium tuberculosis H37Rv assessed as drug tolerance development at 3 to 10 ug/ml incubated for 7 days measured at OD580 = 0.01 by charcoal agar resazurin assay; format: functional, organism-based
[21] = tested on: Mycobacterium tuberculosis; assay: Bactericidal activity against wild-type non-replicating Mycobacterium tuberculosis H37Rv assessed as reduction in CFU at 0.1 to 100 ug/ml incubated for 7 days measured at OD580 = 0.01 in presence of beta-lactamase inhibitor clavulanate by charcoal agar resazurin assay; format: functional, organism-based
[22] = tested on: Mycobacterium tuberculosis; assay: Bactericidal activity against wild-type replicating Mycobacterium tuberculosis H37Rv assessed as reduction in CFU in presence of beta-lactamase inhibitor clavulanate; format: functional, organism-based
[23] = tested on: Mycobacterium tuberculosis; assay: Bactericidal activity against wild-type non-replicating Mycobacterium tuberculosis H37Rv at 1 to 100 ug/ml incubated for 7 days measured at OD580 = 0.1 in presence of 0.06 to 1 mM NaNO2; format: functional, organism-based
Method in brief: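 Wild-type H37Rv resuspended at OD580 0.1 in nonreplicating medium with NaNO2 at 0–1 mM, one plate per nitrite level. Exposed to compound for 7 days, then standard outgrowth assay to estimate survivors.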

[24] = tested on: Mycobacterium tuberculosis; assay: Bactericidal activity against wild-type non-replicating Mycobacterium tuberculosis H37Rv assessed as log reduction in CFU incubated for 7 days measured at OD580 = 0.01 in presence of 0.5 mM NaNO2 by charcoal agar resazurin assay; format: functional, organism-based; method in brief: as §4
[25] = tested on: Mycobacterium tuberculosis; assay: Bactericidal activity against wild-type non-replicating Mycobacterium tuberculosis H37Rv incubated for 7 days measured at OD580 = 0.01 in absence of NaNO2 by charcoal agar resazurin assay; format: functional, organism-based; method in brief: as §4
[26] = tested on: Mycobacterium tuberculosis; assay: Bactericidal activity against wild-type non-replicating Mycobacterium tuberculosis H37Rv infected in recombinant mouse IFN-gamma stimulated C57BL6 mouse primary BMDM assessed as log reduction in CFU at 100 ug/ml incubated for 4 days by charcoal agar resazurin assay; format: functional
Method in brief: (§7)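 Bone marrow macrophages (~1×10^5) from 8-week female C57Bl6 mice grown in DMEM/10% FBS/10% L-cell medium, with or without 50 ng/mL mouse IFNγ. Infected with H37Rv at MOI 1–5 for 4 h, washed, then given 100 μg/mL compound in 1% DMSO for 3 or 4 days. Lysed in 0.5% Triton X-100, CFU counted on 7H11-OADC agar; morphology observed.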

BMDM [27] = assay: Cytotoxicity against C57BL6 mouse primary BMDM infected with wild-type non-replicating Mycobacterium tuberculosis H37Rv assessed as cell morphological changes at 100 ug/ml after 4 days; format: cell-based; settings: 96 h; method in brief: as §7
[28] = tested on: Mycobacterium tuberculosis; assay: Potentiation of meropenem-induced bactericidal activity against wild-type replicating Mycobacterium tuberculosis H37Rv assessed as decrease in MIC90 relative to control; format: functional
BMDM [29] = assay: Cytotoxicity against C57BL6 mouse primary BMDM infected with wild-type non-replicating Mycobacterium tuberculosis H37Rv assessed as cell morphological changes at 100 ug/ml after 3 days; format: cell-based; settings: 72 h; method in brief: as §7
[30] = tested on: Mycobacterium tuberculosis; assay: Bactericidal activity against wild-type non-replicating Mycobacterium tuberculosis H37Rv infected in recombinant mouse IFN-gamma stimulated C57BL6 mouse primary BMDM assessed as log reduction in CFU at 100 ug/ml incubated for 3 days by charcoal agar resazurin assay; format: functional; method in brief: as §7

| SMILES | CC50 at 48 h [1] [µg/mL] | Stability [4] | remaining at 4 h [5] [%] | remaining at 4 h [7] [%] | solubility at 4 h [8] [µM] | Papp [9] [×10⁻⁶ cm/s] | Stability [10] | t1/2 [11] [min] | t1/2 [12] [h] | CLH [13] [µL/min] | Stability [14] | t1/2 [15] [h] | Activity [16] | MIC90 (Escherichia coli) [µg/mL] | MIC90 (Pseudomonas aeruginosa) [µg/mL] | MIC90 (Staphylococcus aureus) [µg/mL] | MIC90 [17] [µg/mL] | MIC90 (Candida albicans) [µg/mL] | Activity [18] [deltalog10CFU/ml] | LCK [19] | also measured |
| --- | --- | --- | --- | --- | --- | --- | --- | --- | --- | --- | --- | --- | --- | --- | --- | --- | --- | --- | --- | --- | --- |
| CCCOC(=O)C1=C(C)CS[C@@H]2[C@H](NC(=O)COc3ccccc3)C(=O)N12 | 75.7 to 100 (≈ 194 to 256 µM) | 100% | 100 to 110 | 0 | 22.7 to 23 (≈ 8.86 to 8.98 µg/mL) | 7.28 | Unstable | < 5 | 1.44 | 8.07 | Unstable | 2 to 3 | Dose-dependent effect | > 100 | > 100 | > 100 | > 100 | > 100 | 2 | >=3.4 | Stability [2]: 80%; Stability [3]: 100%; Stability ([6]; buffer, pH 7, 4 h): 133%; Activity [20]: Active; Activity [21]: Active; Activity [22]: inactive; Activity [23]: Active; Activity [24]: Dose-dependent effect; Activity [25]: Active; Activity [26]: 1 - 2 deltalog10CFU/ml; Activity (BMDM [27]): Non-Toxic |
| O=C(O)[C@H]1/C(=C/CO)O[C@@H]2CC(=O)N21 [CLAVULANIC ACID] | – | – | – | – | – | – | – | – | – | – | – | – | – | – | – | – | – | – | – | – | fold change (FC) [28]: 4 |
| CC1=C(c2nc(C)no2)N2C(=O)[C@@H](NC(=O)COc3ccccc3)[C@H]2SC1 | > 100 | Stable | 100 to 102 | 0 | 83.7 to 84 (≈ 32.3 to 32.5 µg/mL) | 13.4 | Unstable | < 5 | 1.27 | 9.13 | Unstable | 2 to 3 | Dose-dependent effect | > 100 | > 100 | > 100 | > 100 | > 100 | 2 | >=3.4 | remaining at 4 h ([6]; pH 7 solution, pH 7, read-out: Stability): 101%; Activity [20]: Active; Activity [24]: Dose-dependent effect; Activity [25]: Active; Activity (BMDM [29]): Non-Toxic; Activity [30]: 1 - 2 deltalog10CFU/ml |
